ChEMBL document CHEMBL3352188, “Synthesis, antimicrobial and molecular docking studies of enantiomerically pure N-alkylated β-amino alcohols from phenylpropanolamines” (2014)

How the values were obtained:
[1] = tested on: Klebsiella aerogenes; experiment: Antimicrobial activity against Enterobacter aerogenes MTCC 111 at 1 mg/disc after 24 hrs by disc diffusion assay; assay type: functional
In short: (§1)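 Disc diffusion on Mueller Hinton agar. Inoculum was grown in MHB for 24 h at 37 °C, swabbed onto the plates and dried for 10 min. Discs with 1 mg compound were left 30 min at room temperature for diffusion, then incubated at 37 °C for 24 h. Inhibition zone was read in mm; run twice. Solvent was the negative control, streptomycin the positive control.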

[2] = tested on: Micrococcus luteus; experiment: Antimicrobial activity against Micrococcus luteus MTCC 106 at 1 mg/disc after 24 hrs by disc diffusion assay; assay type: functional; in short: as §1
[3] = tested on: Micrococcus luteus; experiment: Bactericidal activity against Micrococcus luteus MTCC 106 after 24 hrs by two fold dilution method; assay type: functional; details: MTCC 106, 24 h
In short: (§2)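 Tubes held 5 mL MHB with two-fold dilutions from 1000 to 7.81 µg/mL and were inoculated with 5 × 10^5 to 1 × 10^6 cells in 0.1 mL MHB, incubated without shaking. Turbidity was checked at 20 h, tubes vortexed and re-incubated 4 h.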

[4] = tested on: Shigella flexneri; experiment: Bactericidal activity against Shigella flexneri MTCC 1457 after 24 hrs by two fold dilution method; assay type: functional; details: MTCC 1457, 24 h; in short: as §2
[5] = tested on: Micrococcus luteus; experiment: Antimicrobial activity against Micrococcus luteus MTCC 106 after 24 hrs by two fold dilution method; assay type: functional; details: MTCC 106, 24 h
In short: (§3)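 Broth two-fold serial dilution in 96-well plates from 1000 to 7.81 µg/mL, compound in DMSO (2%). Inoculum was grown in MHB for 24 h at 37 °C; plates were incubated 24 h at 37 °C. 5 µL of broth was spotted onto MHA; MIC was the lowest concentration with no visible growth on agar. Streptomycin was the positive control.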

[6] = tested on: Salmonella typhimurium; experiment: Antimicrobial activity against Salmonella typhimurium MTCC 1251 at 1 mg/disc after 24 hrs by disc diffusion assay; assay type: functional, Salmonella enterica subsp. enterica serovar Typhimurium; in short: as §1
[7] = tested on: Staphylococcus aureus; experiment: Antimicrobial activity against Staphylococcus aureus MTCC 96 at 1 mg/disc after 24 hrs by disc diffusion assay; assay type: functional; in short: as §1
[8] = tested on: Proteus vulgaris; experiment: Bactericidal activity against Proteus vulgaris MTCC 1771 after 24 hrs by two fold dilution method; assay type: functional; details: MTCC 1771, 24 h; in short: as §2
[9] = tested on: Bacillus subtilis; experiment: Bactericidal activity against Bacillus subtilis MTCC 441 after 24 hrs by two fold dilution method; assay type: functional; details: MTCC 441, 24 h; in short: as §2
[10] = tested on: Candida albicans; experiment: Fungicidal activity against Candida albicans MTCC 227 after 48 to 72 hrs by two fold dilution method; assay type: functional
[11] = tested on: Klebsiella aerogenes; experiment: Bactericidal activity against Enterobacter aerogenes MTCC 111 after 24 hrs by two fold dilution method; assay type: functional; details: MTCC 111, 24 h; in short: as §2
[12] = tested on: Staphylococcus aureus; experiment: Bactericidal activity against Staphylococcus aureus MTCC 96 after 24 hrs by two fold dilution method; assay type: functional; details: MTCC 96, 24 h; in short: as §2
[13] = tested on: Pseudomonas aeruginosa; experiment: Bactericidal activity against Pseudomonas aeruginosa MTCC 741 after 24 hrs by two fold dilution method; assay type: functional; details: MTCC 741, 24 h; in short: as §2
[14] = tested on: Staphylococcus aureus; experiment: Antimicrobial activity against Staphylococcus aureus MTCC 96 after 24 hrs by two fold dilution method; assay type: functional; details: MTCC 96, 24 h; in short: as §3
[15] = tested on: Salmonella enterica subsp. enterica serovar Paratyphi B; experiment: Antimicrobial activity against Salmonella paratyphi B at 1 mg/disc after 24 hrs by disc diffusion assay; assay type: functional; in short: as §1
[16] = tested on: Staphylococcus aureus; experiment: Antimicrobial activity against methicillin-resistant Staphylococcus aureus MTCC 96 after 24 hrs by two fold dilution method; assay type: functional; details: MTCC 96, 24 h; in short: as §3
[17] = tested on: Klebsiella pneumoniae; experiment: Antimicrobial activity against Klebsiella pneumoniae MTCC 109 at 1 mg/disc after 24 hrs by disc diffusion assay; assay type: functional; in short: as §1
[18] = tested on: Proteus vulgaris; experiment: Antimicrobial activity against Proteus vulgaris MTCC 1771 after 24 hrs by two fold dilution method; assay type: functional; details: MTCC 1771, 24 h; in short: as §3
[19] = tested on: Bacillus subtilis; experiment: Antimicrobial activity against Bacillus subtilis MTCC 441 at 1 mg/disc after 24 hrs by disc diffusion assay; assay type: functional; in short: as §1
[20] = tested on: Pseudomonas aeruginosa; experiment: Antimicrobial activity against Pseudomonas aeruginosa MTCC 741 after 24 hrs by two fold dilution method; assay type: functional; details: MTCC 741, 24 h; in short: as §3
[21] = tested on: Klebsiella pneumoniae; experiment: Bactericidal activity against Klebsiella pneumoniae MTCC 109 after 24 hrs by two fold dilution method; assay type: functional; details: MTCC 109, 24 h; in short: as §2
[22] = tested on: Candida albicans; experiment: Antimicrobial activity against Candida albicans MTCC 227 at 1 mg/disc after 24 hrs by disc diffusion assay; assay type: functional
[23] = tested on: Bacillus subtilis; experiment: Antimicrobial activity against Bacillus subtilis MTCC 441 after 24 hrs by two fold dilution method; assay type: functional; details: MTCC 441, 24 h; in short: as §3
[24] = tested on: Malassezia pachydermatis; experiment: Antimicrobial activity against Malassezia pachydermatis after 48 to 72 hrs by two fold dilution method; assay type: functional
In short: (§4)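 Yeast was grown in Sabouraud dextrose broth at 28 °C for 48 h and tested per CLSI reference methods. Two-fold serial dilutions from 1000 to 7.81 µg/mL, compound in DMSO (2%), in 96-well plates, incubated 48–72 h at 28 °C. MIC was the lowest concentration with no visible fungal growth. Ketoconazole was the positive control.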

[25] = tested on: Pseudomonas aeruginosa; experiment: Antimicrobial activity against Pseudomonas aeruginosa MTCC 741 at 1 mg/disc after 24 hrs by disc diffusion assay; assay type: functional; in short: as §1
[26] = tested on: Shigella flexneri; experiment: Antimicrobial activity against Shigella flexneri MTCC 1457 after 24 hrs by two fold dilution method; assay type: functional; details: MTCC 1457, 24 h; in short: as §3
[27] = tested on: Malassezia pachydermatis; experiment: Antimicrobial activity against Malassezia pachydermatis at 1 mg/disc after 24 hrs by disc diffusion assay; assay type: functional
[28] = tested on: Klebsiella pneumoniae; experiment: Antimicrobial activity against Klebsiella pneumoniae MTCC 109 after 24 hrs by two fold dilution method; assay type: functional; details: MTCC 109, 24 h; in short: as §3
[29] = tested on: Proteus vulgaris; experiment: Antimicrobial activity against Proteus vulgaris MTCC 1771 at 1 mg/disc after 24 hrs by disc diffusion assay; assay type: functional; in short: as §1
[30] = tested on: Salmonella typhimurium; experiment: Bactericidal activity against Salmonella typhimurium MTCC 1251 after 24 hrs by two fold dilution method; assay type: functional, Salmonella enterica subsp. enterica serovar Typhimurium; details: Salmonella enterica, MTCC 1251, 24 h; in short: as §2
[31] = tested on: Salmonella enterica subsp. enterica serovar Paratyphi B; experiment: Bactericidal activity against Salmonella paratyphi B after 24 hrs by two fold dilution method; assay type: functional; in short: as §2
[32] = tested on: Staphylococcus aureus; experiment: Antimicrobial activity against […] Staphylococcus aureus MTCC 96 at 1 mg/disc after 24 hrs by disc diffusion assay; assay type: functional; in short: as §1
[33] = tested on: Salmonella typhimurium; experiment: Antimicrobial activity against Salmonella typhimurium MTCC 1251 after 24 hrs by two fold dilution method; assay type: functional, Salmonella enterica subsp. enterica serovar Typhimurium; details: Salmonella enterica, MTCC 1251, 24 h; in short: as §3
[34] = tested on: Malassezia pachydermatis; experiment: Fungicidal activity against Malassezia pachydermatis after 48 to 72 hrs by two fold dilution method; assay type: functional
[35] = tested on: Candida albicans; experiment: Antimicrobial activity against Candida albicans MTCC 227 after 48 to 72 hrs by two fold dilution method; assay type: functional; in short: as §4
[36] = tested on: Salmonella enterica subsp. enterica serovar Paratyphi B; experiment: Antimicrobial activity against Salmonella paratyphi B after 24 hrs by two fold dilution method; assay type: functional; in short: as §3
[37] = tested on: Staphylococcus aureus; experiment: Bactericidal activity against methicillin-resistant Staphylococcus aureus MTCC 96 after 24 hrs by two fold dilution method; assay type: functional; details: MTCC 96, 24 h; in short: as §2
[38] = tested on: Klebsiella aerogenes; experiment: Antimicrobial activity against Enterobacter aerogenes MTCC 111 after 24 hrs by two fold dilution method; assay type: functional; details: MTCC 111, 24 h; in short: as §3
[39] = tested on: Shigella flexneri; experiment: Antimicrobial activity against Shigella flexneri MTCC 1457 at 1 mg/disc after 24 hrs by disc diffusion assay; assay type: functional; in short: as §1

Structure (SMILES) | inhibition zone (IZ) [1] | inhibition zone (IZ) [2] | MBC [3] | MBC [4] | MIC [5] | inhibition zone (IZ) [6] | inhibition zone (IZ) [7] | MBC [8] | MBC [9] | MFC [10] | MBC [11] | MBC [12] | MBC [13] | MIC [14] | inhibition zone (IZ) [15] | MIC [16] | inhibition zone (IZ) [17] | MIC [18] | inhibition zone (IZ) [19] | MIC [20] | further results
C[C@H](N[C@H](C)c1ccccc1)[C@H](O)c1ccccc1.Cl | 13 mm | 14 mm | 250 µg/mL | 500 µg/mL | 125 µg/mL | 11 mm | 16 mm | 500 µg/mL | 125 µg/mL | 125 µg/mL | 250 µg/mL | 62.5 µg/mL | 125 µg/mL | 62.5 µg/mL | 14 mm | 250 µg/mL | 13 mm | 250 µg/mL | 14 mm | 62.5 µg/mL | MBC [21]: 500 µg/mL; inhibition zone (IZ) [22]: 14 mm; MIC [23]: 125 µg/mL; MIC [24]: 125 µg/mL; inhibition zone (IZ) [25]: 16 mm; MIC [26]: 250 µg/mL; inhibition zone (IZ) [27]: 15 mm; MIC [28]: 250 µg/mL; inhibition zone (IZ) [29]: 12 mm; MBC [30]: 500 µg/mL; MBC [31]: 250 µg/mL; inhibition zone (IZ) [32]: 11 mm; MIC [33]: 250 µg/mL; MFC [34]: 125 µg/mL; MIC [35]: 125 µg/mL; MIC [36]: 125 µg/mL; MBC [37]: 500 µg/mL; MIC [38]: 125 µg/mL; inhibition zone (IZ) [39]: 16 mm
CC(C)C[C@H](C)N[C@H](C)[C@@H](O)c1ccccc1.Cl | 12 mm | 13 mm | 500 µg/mL | 500 µg/mL | 250 µg/mL | 10 mm | 13 mm | 125 µg/mL | 250 µg/mL | 250 µg/mL | 250 µg/mL | 250 µg/mL | 500 µg/mL | 250 µg/mL | 10 mm | 125 µg/mL | 13 mm | 125 µg/mL | 12 mm | 250 µg/mL | MBC [21]: 250 µg/mL; inhibition zone (IZ) [22]: 13 mm; MIC [23]: 250 µg/mL; MIC [24]: 250 µg/mL; inhibition zone (IZ) [25]: 11 mm; MIC [26]: 250 µg/mL; inhibition zone (IZ) [27]: 12 mm; MIC [28]: 250 µg/mL; inhibition zone (IZ) [29]: 14 mm; MBC [30]: 500 µg/mL; MBC [31]: 500 µg/mL; inhibition zone (IZ) [32]: 15 mm; MIC [33]: 500 µg/mL; MFC [34]: 250 µg/mL; MIC [35]: 250 µg/mL; MIC [36]: 250 µg/mL; MBC [37]: 250 µg/mL; MIC [38]: 250 µg/mL; inhibition zone (IZ) [39]: 10 mm
